In brackets after ≈: the same amount, converted by molar mass. Activity calls are given as the source filed them.
Legend:
Streptococcus pneumoniae [1] = assay: Antibacterial activity against Streptococcus pneumoniae 1-970-1 with gyrB Asp435Glu mutation; type: functional
Streptococcus pyogenes [2] = assay: Bactericidal activity against Streptococcus pyogenes C203 at 0.008 ug/ml by time-kill study; type: functional, organism-based
How it was run: (§1)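 Time-kill in 10 ml of cation-adjusted Mueller-Hinton broth with 3% lysed horse blood, without agitation. Multiples of MIC tested. Samples taken at 0, 2, 4, 6 and 24 h and plated on tryptic soy agar with 5% sheep blood after ≥250-fold dilution, detection limit 10 CFU/ml. Counts read after 24 h at 35°C. Bactericidal defined as a ≥3 log10 drop from the starting inoculum within 24 h.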

Streptococcus pneumoniae [3] = assay: Antibacterial activity against Streptococcus pneumoniae 1-970-2 with gyrB Asp435Glu, Glu475Ala and parE Pro475Ser mutation; type: functional
Streptococcus pneumoniae [4] = assay: Antibacterial activity against Streptococcus pneumoniae 7785; type: functional
Streptococcus pneumoniae [5] = assay: Antibacterial activity against quinolone-resistant Streptococcus pneumoniae SP4333 infected twice daily orally dosed CD1 mouse; type: functional; settings: po; for ED50: read-out: PD50
How it was run: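 Pneumonia model in CD1 mice (n = 8), anaesthetised with ketamine i.p. Intranasal instillation of 50 μl of broth culture (10^8–10^9 CFU/ml, OD600 0.70), confirmed by plate counts. Oral therapy began 24 h post-challenge. Dosing was either once daily for 1 day or twice daily for 3 days. The result was given as the PD50 (mg/kg).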

Enterococcus faecalis = assay: Antibacterial efficacy against Enterococcus faecalis MGH2 infected orally dosed CD1 mouse model; type: functional
How it was run: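 Sepsis model in female CD1 mice (6–8 weeks, 18–22 g). Lethal i.p. challenge (0.5 ml) at ≥100 median lethal doses. Streptococci were given in Todd-Hewitt broth; other organisms were given with 20% hog gastric mucin. A single oral gavage dose (0.5 ml, in 0.5% methylcellulose) was given at the time of challenge. The PD50 (mg/kg) was calculated by probit analysis.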

Escherichia coli = assay: Antibacterial efficacy against Escherichia coli Vogel infected orally dosed CD1 mouse model; type: functional
How it was run: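 Female CD1 mice, 6–8 weeks old (18–22 g), challenged intraperitoneally (0.5 ml) with ≥100 median lethal doses suspended in 20% hog gastric mucin. Single oral gavage dose at the time of challenge, in 0.5% methylcellulose. Untreated controls of 10 mice per group. PD50 (mg/kg), the dose protecting 50% of mice from lethal infection, calculated by probit analysis.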

Streptococcus pyogenes [6] = assay: Bactericidal activity against Streptococcus pyogenes C203 at 2 ug/ml by time-kill study; type: functional, organism-based; how it was run: as §1
Streptococcus pneumoniae [7] = assay: Bactericidal activity against Streptococcus pneumoniae SV1 at 0.008 ug/ml by time-kill study; type: functional, organism-based; how it was run: as §1
Streptococcus pneumoniae [8] = assay: Bactericidal activity against Streptococcus pneumoniae SV1 at 2 ug/ml by time-kill study; type: functional, organism-based; how it was run: as §1

Structure (SMILES) | MIC (Streptococcus pneumoniae [1]) | Activity (Streptococcus pyogenes [2]) | MIC (Streptococcus pneumoniae [3]) | MIC (Streptococcus pneumoniae [4]) | MIC (Streptococcus pneumoniae [5]) | ED50 (Streptococcus pneumoniae [5]) | MIC (Enterococcus faecalis) | ED50 (Enterococcus faecalis; read-out: PD50) | MIC (Escherichia coli) | ED50 (Escherichia coli; read-out: PD50) | Activity (Streptococcus pyogenes [6]) | Activity (Streptococcus pneumoniae [7]) | Activity (Streptococcus pneumoniae [8])
Cc1c(N2CC[C@@H]([C@H](C)N)C2)c(F)cc2c(=O)n(N)c(=O)n(C3CC3)c12 | 0.06 µg/mL (≈ 0.166 µM) | Active | 0.125 µg/mL (≈ 0.346 µM) | 0.03 µg/mL (≈ 0.083 µM) | 0.03 µg/mL (≈ 0.083 µM) | 4.1 mg/kg | 0.125 µg/mL (≈ 0.346 µM) | 19 mg/kg | 1 µg/mL (≈ 2.77 µM) | 82 mg/kg | Active | Active | Active
C[C@H]1COc2c(N3CCN(C)CC3)c(F)cc3c(=O)c(C(=O)O)cn1c23.C[C@H]1COc2c(N3CCN(C)CC3)c(F)cc3c(=O)c(C(=O)O)cn1c23.O [LEVOFLOXACIN] |  |  |  |  |  | > 200 mg/kg | 1 µg/mL |  |  |  |  |  | 

Reference: ChEMBL document CHEMBL1147105, “In vitro and in vivo activities of PD 0305970 and PD 0326448, new bacterial gyrase/topoisomerase inhibitors with potent antibacterial activities versus multidrug-resistant gram-positive and fastidious organism groups” (2007)
